A selection: hits, their analogues and other compounds. The true share with any hit is near 1.7%.
GALR2 blocker: GALR2 (human) receptor antagonism; O43603; GALR2-expressing cells, antagonist mode; inhibition, % at 4 µM; 0.39% of 140,000 active; AID 828;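 also: cells stimulated with galanin 1-16 at roughly its EC80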
Target sequence (O43603 whole entry, looked up): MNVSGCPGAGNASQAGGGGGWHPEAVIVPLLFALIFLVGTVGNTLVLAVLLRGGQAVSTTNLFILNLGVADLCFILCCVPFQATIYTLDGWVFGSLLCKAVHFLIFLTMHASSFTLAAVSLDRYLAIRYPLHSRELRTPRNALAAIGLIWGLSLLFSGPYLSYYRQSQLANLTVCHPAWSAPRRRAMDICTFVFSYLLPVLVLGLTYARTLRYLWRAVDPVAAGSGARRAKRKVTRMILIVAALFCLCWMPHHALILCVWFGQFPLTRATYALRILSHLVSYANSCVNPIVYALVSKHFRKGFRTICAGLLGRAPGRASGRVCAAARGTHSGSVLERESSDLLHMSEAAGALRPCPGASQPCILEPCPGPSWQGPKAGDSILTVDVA
EphB4 antag: blocks human EphB4 binding to ephrin-B2 | inhibition, % at 7 µM | EphB4 LBD / TNYL-RAW-Alexa532 peptide, fluorescence polarization | 0.15% of 97,000 active | P54760;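 active = inhibition above the screen-wide mean inhibition plus 3 SD, cut at about 15% in these data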
HIV Rev-RRE inh: disrupts HIV-1 Rev binding to RRE RNA. P05866. Rev peptide-RRE RNA binding, FRET. inhibition, % at 8 µM. 0.79% of 97,000 active;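 active = inhibition above the screen-wide mean plus 3 SD, cut at about 35% in these data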
Target sequence (P05866 whole entry, looked up): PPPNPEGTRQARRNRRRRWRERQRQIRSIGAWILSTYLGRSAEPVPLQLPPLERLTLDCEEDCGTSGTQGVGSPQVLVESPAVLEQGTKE
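Probe or stimulus: fluorescein-Rev peptide as binding partner; assay system: Cy5-tagged RRE RNA duplex with fluorescein-tagged Rev peptide; timing: 5 min compound–RNA preincubation, then 15 min with peptide, 25 °C; medium: HEPES pH 7.5 buffer with KCl, MgCl2, NaCl and EDTA; signal: fluorescein-to-Cy5 FRET, 480 nm excitation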
S1P2 agonist: activates the human S1P2 receptor. O95136. AID 729. S1P2-expressing cell line, agonist reporter read-out. activation, % at 4.5 µM. 0.46% of 97,000 active; in the data active = activation above about 16%
S1P2 blocker: antagonists of human S1P2 receptor | O95136 | cell-based S1P2 antagonist assay, inhibition at 5 uM | inhibition, % at 5 µM | 0.21% of 97,000 active; in the data active = inhibition above about 45%;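 also: CRE beta-lactamase reporter cells expressing human S1P2 stimulated with S1P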
GALR2 ag: GALR2 (human) receptor agonism; activation, % (concentration not given with the values); O43603; AID 803; GALR2-expressing cells, agonist activation read-out; 0.48% of 140,000 active; in the data active = activation above about 5%, passing the limit was not always enough
GALR2 ant conf: GALR2 (human) antagonism confirmed | shares compounds with GALR2 blocker | GALR2-expressing cells, antagonist mode, inhibition | inhibition, % at 4 µM | 60% of 480 active;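 also: cells stimulated with galanin at about its EC80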
BLA inh counter: counter-screen for GALR2 antagonists: beta-lactamase reporter inhibitors; shares compounds with GALR2 blocker; inhibition, % at 4.2 µM; AID 867; CHO NFAT-BLA reporter, beta-lactamase FRET, thapsigargin-stimulated; 36% of 480 active;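 active = inhibition above the mean inhibition across tested compounds plus 3 SD, cut at about 27% in these data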
Of the large screens only hits and unclear results are named; the others gave an inactive call (follow-up assays come after a bar, where shown); [ ] = remark or other dose. Rule as the data show it, unless noted: active = inhibition above about 27%; inactive = the rest.

CCCCOc1ncnc2c1[nH]c1ccc(OCC)cc12	none
CCOC(=O)c1ccccc1NC(=O)c1cccs1	none
Cc1ccnc(N2C(=O)c3cccc4c([N+](=O)[O-])ccc(c34)C2=O)c1	GALR2 blocker 36, HIV Rev-RRE inh 45, S1P2 blocker 52 | GALR2 ant conf 42 | BLA inh counter 40
COc1ccc(Nc2cc(C(=O)NCCCN3CCN(C)CC3)c3ccccc3n2)cc1	none
O=C(Nc1ccc(S(=O)(=O)N2CCOCC2)cc1)c1ccc(CN2CCc3ccccc3C2)cc1	GALR2 blocker 28, S1P2 blocker 85 | GALR2 ant conf 46 | BLA inh counter inactive
Nc1c(C(=O)NCc2ccco2)c2nc3ccccc3nc2n1CCc1ccccc1F	none
Cn1cnnc1SCc1ccc(C(=O)n2ncc(C#N)c2N)cc1	none (no result: EphB4 antag, HIV Rev-RRE inh, S1P2 agonist, S1P2 blocker)
Cc1ccccc1N1CCN(C(=O)c2ccc(Oc3ccc(C(F)(F)F)cn3)cc2)CC1	none
CC(=O)c1c(C)[nH]c(C(=O)OCCCCN2C(=O)c3ccccc3C2=O)c1C	GALR2 blocker 32, S1P2 blocker 63 | GALR2 ant conf 39 | BLA inh counter inactive
Cc1cc2c(c(SCC(=O)NCCc3ccccc3)n1)C(=O)OC2	none
O=C(Cn1ncc(Cl)c(Cl)c1=O)NCC1CCCCC1	GALR2 blocker 47 (no result: EphB4 antag, HIV Rev-RRE inh, S1P2 agonist, S1P2 blocker) | GALR2 ant conf 33 | BLA inh counter inactive
Cc1ccc(S(=O)(=O)CC2CSc3nc4ccccc4n32)cc1 (stereo not drawn)	GALR2 blocker 36, S1P2 blocker 58 | GALR2 ant conf 29 | BLA inh counter inactive
CC(=O)SC(C[N+](=O)[O-])c1cn(C(C)=O)c2ccccc12 (stereo not drawn)	GALR2 blocker 35 | GALR2 ant conf 56 | BLA inh counter inactive
Cc1cc(C(=O)CSc2nc3ccccc3[nH]2)c(C)n1CC1CCCO1 (stereo not drawn)	GALR2 blocker 43, S1P2 blocker 66 | GALR2 ant conf 34 | BLA inh counter inactive
CCOC(=O)c1c(CN2CCCCC2)n(C)c2ccc(OC)c(S(=O)(=O)c3ccccc3)c12	none (no result: EphB4 antag, HIV Rev-RRE inh, S1P2 agonist, S1P2 blocker)
CCOC(=O)N1CCN(C(=O)C(NS(=O)(=O)c2cccc3nsnc23)c2ccccc2)CC1 (stereo not drawn)	none
N#C/C(=C/c1cccs1)c1nc2ccccc2[nH]1	none (no result: EphB4 antag, HIV Rev-RRE inh, S1P2 agonist, S1P2 blocker)
Cc1ccc(NC(=O)CN(C)C(=O)Cn2ncc(Cl)c(Cl)c2=O)cc1	GALR2 blocker 60 (no result: EphB4 antag, HIV Rev-RRE inh, S1P2 agonist, S1P2 blocker) | GALR2 ant conf 83 | BLA inh counter 33
CCOC(=O)C1=C(CS(=O)(=O)c2ccc(F)c(C)c2)NC(=O)NC1c1ccc(O)c(O)c1 (stereo not drawn)	none (no result: EphB4 antag, HIV Rev-RRE inh, S1P2 agonist, S1P2 blocker)
Cc1ccc(N(C(=O)C2CCCO2)C2C=CS(=O)(=O)C2)cc1Cl (stereo not drawn)	none (no result: EphB4 antag, HIV Rev-RRE inh, S1P2 agonist, S1P2 blocker)
CCOC(=O)c1cc([N+](=O)[O-])c([N+](=O)[O-])cc1NC(C)=O	GALR2 blocker 41 (no result: EphB4 antag, HIV Rev-RRE inh, S1P2 agonist, S1P2 blocker) | GALR2 ant conf 48 | BLA inh counter inactive
OCCSc1ncnc2c1oc1ccccc12	none
C=CCC(CC=C)(NC(=O)c1cccc(C)c1)c1ccccc1	none (no result: EphB4 antag, HIV Rev-RRE inh, S1P2 agonist, S1P2 blocker)
CC(CC(=O)c1cccs1)CC(=O)c1cccs1	GALR2 blocker 33 | GALR2 ant conf inactive | BLA inh counter inactive
CN(C)c1ccc(C(=O)c2ccc(N(C)C)c3ccccc23)cc1	GALR2 blocker 30 | GALR2 ant conf 33 | BLA inh counter 64
CC12C(=O)N(CCC(=O)O)C(=O)C1C1C=CC2C1 (stereo not drawn)	none
CCn1ncc(/C=N\NC(=O)c2cc(-c3ccc(C)cc3C)nc3ccccc23)c1C	none
CC(C)Nc1ncnc2ccc(Br)cc12	GALR2 blocker 38 (no result: EphB4 antag, HIV Rev-RRE inh, S1P2 agonist, S1P2 blocker) | GALR2 ant conf 36 | BLA inh counter inactive
Cc1[nH]c2ccc(OCc3ccccc3)cc2c1CCN1C(=O)OC(C)(C)C1(C)O (stereo not drawn)	none
COc1ccc(Nc2cnn(-c3nc4ccccc4s3)c(=O)c2Cl)cc1	GALR2 blocker 44 (no result: EphB4 antag, HIV Rev-RRE inh, S1P2 agonist, S1P2 blocker) | GALR2 ant conf 52 | BLA inh counter 58
Cc1cccc(Nc2nc(N)c([N+](=O)[O-])c(NCc3ccco3)n2)c1	none (no result: EphB4 antag, HIV Rev-RRE inh, S1P2 agonist, S1P2 blocker)
O=C1c2cc([N+](=O)[O-])cc3cc([N+](=O)[O-])cc(c23)C(=O)N1c1ccccn1	none (no result: EphB4 antag, HIV Rev-RRE inh, S1P2 agonist, S1P2 blocker)
CCOc1nc(SC(C(C)=O)C(=O)Nc2ccccc2)nc(N(C)C)n1 (stereo not drawn)	none
CCCCCOc1ccc(Br)cc1/C(C)=N/NC1=NCCN1	GALR2 blocker 28 | GALR2 ant conf inactive | BLA inh counter 28
O=C(NCCc1ccccc1)C(=O)N/N=C/c1ccc2c(c1)OCO2	none
CN(C(=S)NC1CCCCC1)C1(c2ccccc2Cl)CCCCC1=O (stereo not drawn)	GALR2 blocker 27 (no result: EphB4 antag, HIV Rev-RRE inh, S1P2 agonist, S1P2 blocker) | GALR2 ant conf 34 | BLA inh counter inactive
CC(=O)Oc1ccc2cc(-c3nc4ccccc4n3C)c(=O)oc2c1	GALR2 blocker 37, S1P2 agonist 38, GALR2 ag 23 | GALR2 ant conf inactive | BLA inh counter 30
Cc1ccc(SC(C)C(=O)Nc2ccccc2C(=O)N2CCOCC2)cc1 (stereo not drawn)	GALR2 blocker 32 | GALR2 ant conf inactive | BLA inh counter inactive
CCc1ccc2c(c1)/C(=C/C(=O)c1cccs1)C(=O)N2	GALR2 blocker 28 | GALR2 ant conf 35 | BLA inh counter inactive
Cc1ccc(/C=C(\C#N)c2nc3ccccc3[nH]2)s1	GALR2 blocker 30 | GALR2 ant conf 34 | BLA inh counter inactive

Screening data as filed in PubChem BioAssay.
